Published values collected from several papers.
EAPA: Endothiapepsin (EAPA, Cryphonectria parasitica, UniProt P11838)
Tmem97: Sigma intracellular receptor 2 (Tmem97, Rattus norvegicus, UniProt Q5U3Y7)
BDKRB2: B2 bradykinin receptor (BDKRB2, Homo sapiens, UniProt P30411)
Trypanothione synthetase: Trypanothione synthetase (Trypanosoma cruzi, UniProt Q9GT49)
HTR2C: 5-hydroxytryptamine receptor 2C (HTR2C, Homo sapiens, UniProt P28335)
TACR1: Substance-P receptor (TACR1, Homo sapiens, UniProt P25103)
dxs: 1-deoxy-D-xylulose-5-phosphate synthase (dxs, Deinococcus radiodurans, UniProt Q9RUB5)

| Structure (SMILES) | target | effect on | action | method | concentration | pH | inhibition [%] |
| --- | --- | --- | --- | --- | --- | --- | --- |
| NNC(COCc1ccccc1)c1nnnn1Cc1ccc2c(c1)OCO2 (stereo not shown) | EAPA | enzyme activity | inhibitor | – | 200 µM | – | 48.3 |
| CN(C)C1CCN(CC#Cc2nn(C3CCCC3)c3nc(NCc4ccccc4)ncc23)C1 (stereo not shown) | Serine/threonine-protein kinase PLK1 (PLK1, Homo sapiens, UniProt P53350) | enzyme activity | inhibitor | FRET | 10 µM | – | -5 |
| CNC(=O)[C@@]12C[C@@H]1[C@@H](n1cnc3c(NC)nc(C#Cc4ccc(Cl)s4)nc31)[C@H](O)[C@@H]2O | Tmem97 | ligand displacement | – | radioligand | 10 µM | – | 60 to 70 |
| O=C(Nc1ccc(S(=O)(=O)N2CCC(Cl)CC2)cc1)c1ccc([N+](=O)[O-])o1 | BDKRB2 | ligand displacement | – | radioligand | 10 µM | – | 4 |
| CC(C)(C)OC(=O)CN1C(=O)Cc2c([nH]c3ccc(Br)cc23)-c2ccc(Cl)cc21 | Trypanothione synthetase | enzyme activity | inhibitor | absorbance | 30 µM | – | 10.3 |
| Ic1cccc2cnccc12 | NMNAT1 (Homo sapiens, UniProt Q9HAN9) | enzyme activity | inhibitor | – | 10 µM | – | -3 |
| COc1cc2c3c(c1OC)-c1cc4c(cc1CC3N(C)CC2c1ccccc1)OCO4 (stereo not shown) | HTR2C | ligand displacement | – | radioligand | 10 µM | – | < 50 |
| O=C(c1ccc(F)cc1)N(Cc1ccccc1)C1CCCCC1 | BDKRB2 | cell-free assay | – | – | 10 µM | – | -3 |
| CN(C)C(=O)CN1C(=O)Cc2c([nH]c3ccc(Br)cc23)-c2ccc(Cl)cc21 | Trypanothione synthetase | enzyme activity | inhibitor | absorbance | 30 µM | – | 14.9 |
| O=C1N=C(N2CCCCN2)S/C1=C\c1ccc(F)cc1O | BDKRB2 | ligand displacement | – | radioligand | 10 µM | – | < 10 |
| CC1CNc2c(cccc2S(=O)(=O)N[C@@H](CCCNC(=N)N)C(=O)N2CC[C@@H](C)C[C@@H]2C(=O)O)C1 (stereo partly shown) | Prothrombin (F2, Bos taurus, UniProt P00735) | enzyme activity | inhibitor | fluorescence | 0.1 µg/mL | – | 94 |
| NCCNC(=O)CN1C(=O)Cc2c([nH]c3ccc(Br)cc23)-c2ccc(Cl)cc21 | Trypanothione synthetase | enzyme activity | inhibitor | absorbance | 30 µM | – | 26.3 |
| O=C(O)c1ccccn1 | Stromelysin-1 (MMP3, Homo sapiens, UniProt P08254) | enzyme activity | inhibitor | – | 1 mM | pH 6 | > 80 |
| NNC(CCc1ccccc1)c1nnnn1CC(=O)NCc1cccs1 (stereo not shown) | EAPA | enzyme activity | inhibitor | – | 200 µM | – | 39.1 |
| CS(=O)(=O)O.c1cc2c(cc1C1CCCCC1)c1c3n2CCNC3CCC1 (stereo not shown) | Trypanothione synthetase | enzyme activity | inhibitor | absorbance | 25 µM | – | 28.9 |
| COc1cc(NC(C)=O)c(Cl)cc1C(=O)Nc1nccs1 | BDKRB2 | cell-free assay | – | – | 10 µM | – | -21.3 |
| CCCNc1nc2ccccc2n1Cc1ccc(Cl)cc1 | Tmem97 | ligand displacement | – | – | 10 µM | – | 54 |
| CCN(Cc1ccccc1C(F)(F)F)C(=O)C1CCN(S(=O)(=O)c2ccc3[nH]ncc3c2)CC1 | Melatonin receptor type 1A (MTNR1A, Homo sapiens, UniProt P48039) | ligand displacement | – | radioligand | 10 µM | – | 34 |
| O=C(CN1C(=O)Cc2c([nH]c3ccc(Br)cc23)-c2ccc(Cl)cc21)NCCN1CCOCC1 | Trypanothione synthetase | enzyme activity | inhibitor | absorbance | 30 µM | – | 11.3 |

| Structure (SMILES) | target | effect on | action | method | concentration | pH | inhibition [%] |
| --- | --- | --- | --- | --- | --- | --- | --- |
| N#Cc1cc(Cn2c(N3CCCC3)nc3ccccc32)ccc1F | Tmem97 | ligand displacement | – | – | 10 µM | – | 88.9 |
| CN(Cc1ccc(NC(=O)C2=Cc3cc(-c4ccc(OCCCCCF)cc4)ccc3CCC2)cc1)C1CCOCC1 | Tmem97 | ligand displacement | – | radioligand | 10 µM | – | 7 |
| O=C(CN1C(=O)Cc2c([nH]c3ccc(Br)cc23)-c2ccc(Cl)cc21)N1CCNCC1 | Trypanothione synthetase | enzyme activity | inhibitor | absorbance | 30 µM | – | 17.1 |
| CN1CC(Oc2cnc(C#N)cc2-c2ccn3nc(NC(=O)C4CC4)cc3c2)C1 | MAPK/MAK/MRK overlapping kinase (MOK, Homo sapiens, UniProt Q9UQ07) | enzyme activity | inhibitor | – | 1 µM | – | 15 |
| CC(Cc1ccc(C(C)(C)C)cc1)C(NN)c1nnnn1Cc1ccc2c(c1)OCO2 (stereo not shown) | EAPA | enzyme activity | inhibitor | – | 200 µM | – | 95.3 |
| CNC(=O)c1cc(Oc2ccc(NC(=O)Nc3ccc(Cl)c(C(F)(F)F)c3)cc2)ccn1 | Serine/threonine-protein kinase SIK1 (SIK1, Homo sapiens, UniProt P57059) | enzyme activity | inhibitor | – | 10 µM | – | 3 |
| C#CCOCCOCCOc1ccc2c3c1C1CCCC1N3CCNC2 (racemic) | HTR2C | ligand displacement | – | radioligand | 10 µM | – | 100 |
| NNC(CCc1ccccc1)c1nnnn1Cc1ccc2c(c1)OCCO2 (stereo not shown) | EAPA | enzyme activity | inhibitor | – | 200 µM | – | 42.5 |
| CCN(CC)CCNC(=O)CN1C(=O)Cc2c([nH]c3ccc(Br)cc23)-c2ccc(Cl)cc21 | Trypanothione synthetase | enzyme activity | inhibitor | absorbance | 30 µM | – | 17.1 |
| Oc1cccc(Nc2nc(-c3ccc(F)cc3F)cs2)c1 | TACR1 | cell-free assay | – | – | 10 µM | – | 30 |
| COc1cc2c(cc1OC)CN(C(C)CCc1ccc(O)cc1)CC2 (stereo not shown) | Tmem97 | ligand displacement | – | radioligand | 0.1 µM | – | 94 |
| CCN(CC)C(=O)CN1C(=O)Cc2c([nH]c3ccc(Br)cc23)-c2ccc(Cl)cc21 | Trypanothione synthetase | enzyme activity | inhibitor | absorbance | 30 µM | – | 7.8 |
| O=C(c1ccc(Cl)cc1)N(Cc1ccccc1)C1CCCCC1 | TACR1 | cell-free assay | – | – | 10 µM | – | 15.1 |
| CCCCCC(NN)c1nnnn1Cc1ccc2c(c1)OCO2 (stereo not shown) | EAPA | enzyme activity | inhibitor | – | 200 µM | – | 32.8 |
| FC(F)(F)c1ccc(-c2nnc(-c3cc4c(s3)CCCC4)o2)cn1 | dxs | enzyme activity | inhibitor | – | 120 µM | – | 0 |
| CC(C)(C)OC(=O)NCCNC(=O)CN1C(=O)Cc2c([nH]c3ccc(Br)cc23)-c2ccc(Cl)cc21 | Trypanothione synthetase | enzyme activity | inhibitor | absorbance | 30 µM | – | 38.5 |
| CCC(C)C(NN)c1nnnn1CC(c1ccccc1)c1ccccc1 (stereo not shown) | EAPA | enzyme activity | inhibitor | – | 200 µM | – | 40.3 |
| O=C(COc1ccc(Cl)cc1Cl)N/N=C/c1c[nH]c2ccccc12 | dxs | enzyme activity | inhibitor | – | 200 µM | – | 45.3 |
